Reference: ChEMBL document CHEMBL1122734, “A novel peptide delivery system involving peptidase activated prodrugs as antimicrobial agents. Synthesis and biological activity of peptidyl derivatives of 5-fluorouracil” (J Med Chem, 1984)
Converted amounts (≈) assume the structure as drawn.

What was measured:
Candida albicans [1] = assay: Compound is evaluated for minimum inhibitory concentrations against Candida albicans strain BC759; type: functional
Summary of the method: (§1)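 Twofold broth dilution in yeast carbon base medium with lysine 200 µg/mL. Final inoculum was approximately 10^4-10^5 cfu/mL, incubated overnight at 37 °C. MIC was taken as the lowest concentration giving complete growth inhibition.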

Mus musculus [2] = organism: Mus musculus; assay: Stability in mouse serum at the time of zero(0) hours, stability was measured by in the form of percent Fluoro uracil; type: ADME
Summary of the method: (§2)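 A 1:1 mixture of the L,L and L,D peptide diastereomers was added as powder to undiluted serum at 0.5 mg/mL and held at 37 °C. Samples were taken at time points, filtered through glass fiber, and analysed by reversed-phase (RP-18) HPLC. Values are the increase in percent free 5-FU.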

Homo sapiens [3] = organism: Homo sapiens; assay: Stability in human serum at the time of 5 hours, stability was measured by in the form of percent Fluoro uracil; type: ADME; summary of the method: as §2
Escherichia coli [4] = assay: 2 mg/disk of dialanine was codisked on the compound and evaluated for antagonistic activity against Escherichia coli M2626,at 1.5 ug/disk; type: functional
Summary of the method: (§3)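 Disk diffusion on E. coli seeded agar plates. Culture grown in trypticase soy broth for 7 h at 37 °C with shaking at 250 rpm, then 1 mL per litre of agar medium; plates made as for C. albicans but with M-9 medium. Peptide in water absorbed onto 6.35-mm paper disks. Antagonism tested by placing a second disk with noninhibitory di- or tripeptide over the test disk. Plates incubated 24 h at 37 °C; inhibition zones read.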

Mus musculus [5] = organism: Mus musculus; assay: Stability in mouse serum at the time of 2.5 hours, stability was measured by in the form of percent Fluoro uracil; type: ADME; summary of the method: as §2
Escherichia coli [6] = assay: Compound is evaluated for antagonistic activity against Escherichia coli M2626 at 1.5 ug/disk; type: functional; summary of the method: as §3
Escherichia coli [7] = assay: Compound is evaluated for antagonistic activity against Escherichia coli M2626 at […]; type: functional
Escherichia coli [8] = assay: Compound is evaluated for antagonistic activity against Escherichia coli M2626 at 6.0 ug/disk; type: functional; summary of the method: as §3
Escherichia coli [9] = assay: 2 mg/disk of dialanine was codisked on the compound and evaluated for antagonistic activity against Escherichia coli M2626,at 3.0 ug/disk; type: functional; summary of the method: as §3
Candida albicans [10] = assay: Compound is evaluated for minimum inhibitory concentrations against Candida albicans strain 3153A; type: functional; summary of the method: as §1
[11] = Stability in water (H20) at the time of zero(0) hours, stability was measured by in the form of percent Fluoro uracil; type: physicochemical; conditions: buffer
Summary of the method: (§4)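 A 1:1 mixture of the L,L and L,D peptide diastereomers was added at 0.5 mg/mL to distilled water and kept at 23 °C. Samples were taken over time, filtered through glass fiber, and analysed by RP-18 HPLC. Values are the percent free 5-FU formed.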

Escherichia coli [12] = assay: Compound is evaluated for antagonistic activity against Escherichia coli M2626 at 3.0 ug/disk; type: functional; summary of the method: as §3
Mus musculus [13] = organism: Mus musculus; assay: Stability in mouse serum at the time of 24 hours, stability was measured by in the form of percent Fluoro uracil; type: ADME; summary of the method: as §2
Candida albicans [14] = assay: Compound is evaluated for minimum inhibitory concentrations against Candida albicans strain B311; type: functional; summary of the method: as §1
Escherichia coli [15] = assay: 2 mg/disk of dialanine was codisked on the compound and evaluated for antagonistic activity against Escherichia coli M2626,at 6.0 ug/disk; type: functional; summary of the method: as §3
Homo sapiens [16] = organism: Homo sapiens; assay: Stability in human serum at the time of zero(0) hours, stability was measured by in the form of percent Fluoro uracil; type: ADME; summary of the method: as §2
Mus musculus [17] = organism: Mus musculus; assay: Stability in mouse serum at the time of 5 hours, stability was measured by in the form of percent Fluoro uracil; type: ADME; summary of the method: as §2
Escherichia coli [18] = assay: 2 mg/disk of dialanine was codisked on the compound and evaluated for antagonistic activity against Escherichia coli M2626,at […]; type: functional
Homo sapiens [19] = organism: Homo sapiens; assay: Stability in human serum at the time of 1.5 hours, stability was measured by in the form of percent Fluoro uracil; type: ADME; summary of the method: as §2
Mus musculus [20] = organism: Mus musculus; assay: Stability in mouse serum at the time of 0.5 hours, stability was measured by in the form of percent Fluoro uracil; type: ADME; summary of the method: as §2
Homo sapiens [21] = organism: Homo sapiens; assay: Stability in human serum at the time of 24 hours, stability was measured by in the form of percent Fluoro uracil; type: ADME; summary of the method: as §2
Mus musculus [22] = organism: Mus musculus; assay: Stability in mouse serum at the time of 1.5 hours, stability was measured by in the form of percent Fluoro uracil; type: ADME; summary of the method: as §2
[23] = Stability in water (H20) at the time of 240 hours, stability was measured by in the form of percent Fluoro uracil; type: physicochemical; conditions: buffer; summary of the method: as §4
Homo sapiens [24] = organism: Homo sapiens; assay: Stability in human serum at the time of 50 hours, stability was measured by in the form of percent Fluoro uracil; type: ADME; summary of the method: as §2
Homo sapiens [25] = organism: Homo sapiens; assay: Stability in human serum at the time of 0.5 hours, stability was measured by in the form of percent Fluoro uracil; type: ADME; summary of the method: as §2
Escherichia coli [26] = assay: Compound is evaluated for antagonistic activity against Escherichia coli M2626 at 25.0 ug/disk; type: functional; summary of the method: as §3
Candida albicans [27] = assay: Compound is evaluated for disk diffusion assay of the activity against Candida albicans B-311 at […]; type: functional
Candida albicans [28] = assay: Compound is evaluated for disk diffusion assay of the activity against Candida albicans B-311 at 3.0 ug/disk; type: functional
Summary of the method: (§5)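 Cells grown 7 h at 37 °C in trypticase soy broth with shaking at 250 rpm. 1 mL of culture was seeded into 1 L of yeast carbon base agar with lysine 200 µg/mL, and 15 mL was poured per plate. Peptides in water were loaded onto 6.35-mm paper disks. Plates were incubated 24 h at 37 °C and inhibition zones read.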

Candida albicans [29] = assay: Compound is evaluated for disk diffusion assay of the activity against Candida albicans B-311 at 1.5 ug/disk; type: functional; summary of the method: as §5
Candida albicans [30] = assay: Compound is evaluated for disk diffusion assay of the activity against Candida albicans B-311 at 25.0 ug/disk; type: functional; summary of the method: as §5
Candida albicans [31] = assay: Compound is evaluated for disk diffusion assay of the activity against Candida albicans B-311 at 6.0 ug/disk; type: functional; summary of the method: as §5
[32] = Candida albicans, read-out: MIC

## C[C@H](N)C(=O)NC(C(=O)O)n1cc(F)c(=O)[nH]c1=O (some centres undefined)
Candida albicans [1]; [32]
  MIC: 6.3 µg/mL (≈ 23 µM)
Mus musculus [2]
  Serum stability: 0
Homo sapiens [3]
  Serum stability: 15
Escherichia coli [4]
  Zone size: 0 mm
Mus musculus [5]
  Serum stability: 36
Escherichia coli [6]
  Zone size: 22 mm
Escherichia coli [7]
  Zone size: 26 mm
Escherichia coli [8]
  Zone size: 27 mm
Escherichia coli [9]
  Zone size: 0 mm
Candida albicans [10]; [32]
  MIC: 25 µg/mL (≈ 91.2 µM)
[11]
  Serum stability: 0
Escherichia coli [12]
  Zone size: 25 mm
Mus musculus [13]
  Serum stability: 53
Candida albicans [14]; [32]
  MIC: 25 µg/mL (≈ 91.2 µM)
Escherichia coli [15]
  Zone size: 0 mm
Homo sapiens [16]
  Serum stability: 0
Mus musculus [17]
  Serum stability: 43
Escherichia coli [18]
  Zone size: 0 mm
Homo sapiens [19]
  Serum stability: 7
Mus musculus [20]
  Serum stability: 12
Homo sapiens [21]
  Serum stability: 16
Mus musculus [22]
  Serum stability: 27
[23]
  Serum stability: 9
Homo sapiens [24]
  Serum stability: 25
Homo sapiens [25]
  Serum stability: 3
Escherichia coli [26]
  Zone size: 31 mm

## C[C@H](N)C(=O)N[C@@H](C(=O)O)n1cc(F)c(=O)[nH]c1=O (stereo in doubt; 8a(L,L))
Candida albicans [1]
  MIC: 1.6 µg/mL (≈ 5.83 µM)
Candida albicans [27]
  Activity: 26
Candida albicans [10]
  MIC: 12.5 µg/mL (≈ 45.6 µM)
Candida albicans [28]
  Activity: 20
Candida albicans [14]
  MIC: 12.5 µg/mL (≈ 45.6 µM)
Candida albicans [29]
  Activity: 16
Candida albicans [30]
  Activity: 30
Candida albicans [31]
  Activity: 22

## C[C@H](N)C(=O)N[C@@H](C(=O)O)n1cc(F)c(=O)[nH]c1=O (stereo in doubt; 8b(L,D))
Candida albicans [1]
  MIC: >100 µg/mL
Candida albicans [27]
  Activity: 0
Candida albicans [10]
  MIC: >100 µg/mL
Candida albicans [28]
  Activity: 0
Candida albicans [14]
  MIC: >100 µg/mL
Candida albicans [29]
  Activity: 0
Candida albicans [30]
  Activity: 0
Candida albicans [31]
  Activity: 0

## O=c1[nH]cc(F)c(=O)[nH]1 [FLUOROURACIL]
Candida albicans [1]; [32]
  MIC: 1 µg/mL (≈ 7.69 µM)
Escherichia coli [4]
  Zone size: 33 mm
Candida albicans [27]
  Activity: 40
Escherichia coli [6]
  Zone size: 33 mm
Escherichia coli [7]
  Zone size: 41 mm
Escherichia coli [8]
  Zone size: 40 mm
Escherichia coli [9]
  Zone size: 38 mm
Candida albicans [10]; [32]
  MIC: 1 µg/mL (≈ 7.69 µM)
Candida albicans [28]
  Activity: 30
Escherichia coli [12]
  Zone size: 38 mm
Candida albicans [14]; [32]
  MIC: 4 µg/mL (≈ 30.8 µM)
Escherichia coli [15]
  Zone size: 40 mm
Escherichia coli [18]
  Zone size: 41 mm
Candida albicans [29]
  Activity: 22
Candida albicans [30]
  Activity: 44
Candida albicans [31]
  Activity: 30
Escherichia coli [26]
  Zone size: 46 mm
